Test results: publication PMC3288537 (ACS Chemical Biology, 2011)
Values joined by “and” are separate entries in the source; they are usually repeats but may differ in a detail not shown here. Equal entries are not always repeated.

Assays:
HePTP = target: T1, HePTP (Homo sapiens, UniProt P35236); assay: Dose-response OMFP phosphatase assay, HePTP; format: biochemical
T1 sequence (P35236 1-360): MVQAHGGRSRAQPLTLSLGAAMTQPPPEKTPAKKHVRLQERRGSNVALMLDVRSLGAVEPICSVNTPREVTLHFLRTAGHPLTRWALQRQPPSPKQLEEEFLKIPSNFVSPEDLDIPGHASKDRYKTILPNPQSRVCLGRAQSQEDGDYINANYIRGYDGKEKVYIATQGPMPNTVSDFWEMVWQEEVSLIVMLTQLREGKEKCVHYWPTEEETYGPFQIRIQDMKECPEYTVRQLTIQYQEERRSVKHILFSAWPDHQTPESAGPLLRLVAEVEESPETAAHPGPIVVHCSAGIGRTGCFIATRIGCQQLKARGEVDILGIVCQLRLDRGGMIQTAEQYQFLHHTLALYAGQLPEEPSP

LYP = target: T2, LYP (Homo sapiens, UniProt Q9Y2R2); assay: Dose-response OMFP phosphatase assay, LYP; format: biochemical; conditions: read-out: IC50 LYP; OMFP substrate
T2 sequence (Q9Y2R2 1-807): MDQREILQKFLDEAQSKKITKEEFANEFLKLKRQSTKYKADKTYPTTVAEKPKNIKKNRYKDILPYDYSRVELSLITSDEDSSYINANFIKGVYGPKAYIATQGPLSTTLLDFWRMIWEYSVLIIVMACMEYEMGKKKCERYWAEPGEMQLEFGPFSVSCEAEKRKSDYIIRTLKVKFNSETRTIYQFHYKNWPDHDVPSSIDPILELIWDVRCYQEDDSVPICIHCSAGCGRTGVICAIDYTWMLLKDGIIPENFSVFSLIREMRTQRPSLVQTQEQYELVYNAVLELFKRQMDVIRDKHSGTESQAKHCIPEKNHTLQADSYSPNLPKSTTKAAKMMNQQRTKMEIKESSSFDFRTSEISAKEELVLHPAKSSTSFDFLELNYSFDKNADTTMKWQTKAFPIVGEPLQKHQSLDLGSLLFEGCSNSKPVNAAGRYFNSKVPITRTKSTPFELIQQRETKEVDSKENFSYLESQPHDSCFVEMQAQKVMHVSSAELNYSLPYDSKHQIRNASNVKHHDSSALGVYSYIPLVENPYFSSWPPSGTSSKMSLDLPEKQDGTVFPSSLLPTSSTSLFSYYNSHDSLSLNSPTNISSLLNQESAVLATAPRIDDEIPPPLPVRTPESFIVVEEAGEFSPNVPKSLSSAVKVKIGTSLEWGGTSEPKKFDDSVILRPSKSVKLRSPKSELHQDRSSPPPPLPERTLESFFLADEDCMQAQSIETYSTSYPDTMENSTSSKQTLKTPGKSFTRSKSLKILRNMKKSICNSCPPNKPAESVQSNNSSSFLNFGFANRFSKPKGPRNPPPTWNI

SHP1 = SHP1 (Homo sapiens, UniProt P29350); assay: Dose-response OMFP phosphatase assay, SHP1; format: biochemical; conditions: read-out: IC50 SHP1; OMFP substrate
Chain of SHP1 (P29350 whole entry): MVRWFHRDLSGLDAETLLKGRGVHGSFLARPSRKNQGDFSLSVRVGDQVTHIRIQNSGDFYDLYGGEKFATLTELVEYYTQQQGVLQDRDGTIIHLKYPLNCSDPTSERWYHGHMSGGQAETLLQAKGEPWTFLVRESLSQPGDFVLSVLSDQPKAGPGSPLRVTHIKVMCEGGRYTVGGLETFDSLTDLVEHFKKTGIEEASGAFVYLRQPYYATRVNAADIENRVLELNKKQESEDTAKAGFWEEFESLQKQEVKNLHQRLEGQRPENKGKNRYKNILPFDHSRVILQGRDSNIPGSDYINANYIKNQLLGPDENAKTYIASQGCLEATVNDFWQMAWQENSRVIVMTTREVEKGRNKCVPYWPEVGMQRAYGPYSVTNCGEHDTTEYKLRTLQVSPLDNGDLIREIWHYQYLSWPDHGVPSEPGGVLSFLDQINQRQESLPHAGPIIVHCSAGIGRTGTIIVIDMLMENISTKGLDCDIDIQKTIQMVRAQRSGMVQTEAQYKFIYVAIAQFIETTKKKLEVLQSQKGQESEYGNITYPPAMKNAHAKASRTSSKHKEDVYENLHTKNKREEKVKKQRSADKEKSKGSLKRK
In short: (§1)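 Ten-point 2-fold dilution series of test compound prepared in DMSO. Fluorescence (ex 485/em 528 nm) read in kinetic mode over 10 min; progress-curve slopes taken as activity. IC50 by nonlinear regression (sigmoidal, variable slope).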

[1] = target: T3, HePTP-DM (K105A/T106A double mutant) (Homo sapiens, UniProt P35236, K126A/T127A); assay: Dose-response OMFP phosphatase assay, HePTP K105A/T106A double mutant; format: biochemical; conditions: read-out: IC50 HePTP-DM
T3 sequence (P35236 22-360 K126A/T127A limits assumed): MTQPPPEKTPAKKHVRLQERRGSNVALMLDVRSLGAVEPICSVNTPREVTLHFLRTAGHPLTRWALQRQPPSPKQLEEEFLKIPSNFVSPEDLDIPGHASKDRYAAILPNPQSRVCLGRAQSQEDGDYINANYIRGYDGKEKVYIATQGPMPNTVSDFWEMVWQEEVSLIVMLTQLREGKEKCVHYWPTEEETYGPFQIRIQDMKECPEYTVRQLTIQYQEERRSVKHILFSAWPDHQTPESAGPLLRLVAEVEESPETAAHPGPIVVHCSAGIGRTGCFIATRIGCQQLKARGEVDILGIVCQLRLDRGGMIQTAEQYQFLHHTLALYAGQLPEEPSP

LAR = LAR (Homo sapiens, UniProt P10586); assay: Dose-response OMFP phosphatase assay, LAR; format: biochemical; conditions: read-out: IC50 LAR; OMFP substrate
Chain of LAR (P10586 30-1907, species assumed): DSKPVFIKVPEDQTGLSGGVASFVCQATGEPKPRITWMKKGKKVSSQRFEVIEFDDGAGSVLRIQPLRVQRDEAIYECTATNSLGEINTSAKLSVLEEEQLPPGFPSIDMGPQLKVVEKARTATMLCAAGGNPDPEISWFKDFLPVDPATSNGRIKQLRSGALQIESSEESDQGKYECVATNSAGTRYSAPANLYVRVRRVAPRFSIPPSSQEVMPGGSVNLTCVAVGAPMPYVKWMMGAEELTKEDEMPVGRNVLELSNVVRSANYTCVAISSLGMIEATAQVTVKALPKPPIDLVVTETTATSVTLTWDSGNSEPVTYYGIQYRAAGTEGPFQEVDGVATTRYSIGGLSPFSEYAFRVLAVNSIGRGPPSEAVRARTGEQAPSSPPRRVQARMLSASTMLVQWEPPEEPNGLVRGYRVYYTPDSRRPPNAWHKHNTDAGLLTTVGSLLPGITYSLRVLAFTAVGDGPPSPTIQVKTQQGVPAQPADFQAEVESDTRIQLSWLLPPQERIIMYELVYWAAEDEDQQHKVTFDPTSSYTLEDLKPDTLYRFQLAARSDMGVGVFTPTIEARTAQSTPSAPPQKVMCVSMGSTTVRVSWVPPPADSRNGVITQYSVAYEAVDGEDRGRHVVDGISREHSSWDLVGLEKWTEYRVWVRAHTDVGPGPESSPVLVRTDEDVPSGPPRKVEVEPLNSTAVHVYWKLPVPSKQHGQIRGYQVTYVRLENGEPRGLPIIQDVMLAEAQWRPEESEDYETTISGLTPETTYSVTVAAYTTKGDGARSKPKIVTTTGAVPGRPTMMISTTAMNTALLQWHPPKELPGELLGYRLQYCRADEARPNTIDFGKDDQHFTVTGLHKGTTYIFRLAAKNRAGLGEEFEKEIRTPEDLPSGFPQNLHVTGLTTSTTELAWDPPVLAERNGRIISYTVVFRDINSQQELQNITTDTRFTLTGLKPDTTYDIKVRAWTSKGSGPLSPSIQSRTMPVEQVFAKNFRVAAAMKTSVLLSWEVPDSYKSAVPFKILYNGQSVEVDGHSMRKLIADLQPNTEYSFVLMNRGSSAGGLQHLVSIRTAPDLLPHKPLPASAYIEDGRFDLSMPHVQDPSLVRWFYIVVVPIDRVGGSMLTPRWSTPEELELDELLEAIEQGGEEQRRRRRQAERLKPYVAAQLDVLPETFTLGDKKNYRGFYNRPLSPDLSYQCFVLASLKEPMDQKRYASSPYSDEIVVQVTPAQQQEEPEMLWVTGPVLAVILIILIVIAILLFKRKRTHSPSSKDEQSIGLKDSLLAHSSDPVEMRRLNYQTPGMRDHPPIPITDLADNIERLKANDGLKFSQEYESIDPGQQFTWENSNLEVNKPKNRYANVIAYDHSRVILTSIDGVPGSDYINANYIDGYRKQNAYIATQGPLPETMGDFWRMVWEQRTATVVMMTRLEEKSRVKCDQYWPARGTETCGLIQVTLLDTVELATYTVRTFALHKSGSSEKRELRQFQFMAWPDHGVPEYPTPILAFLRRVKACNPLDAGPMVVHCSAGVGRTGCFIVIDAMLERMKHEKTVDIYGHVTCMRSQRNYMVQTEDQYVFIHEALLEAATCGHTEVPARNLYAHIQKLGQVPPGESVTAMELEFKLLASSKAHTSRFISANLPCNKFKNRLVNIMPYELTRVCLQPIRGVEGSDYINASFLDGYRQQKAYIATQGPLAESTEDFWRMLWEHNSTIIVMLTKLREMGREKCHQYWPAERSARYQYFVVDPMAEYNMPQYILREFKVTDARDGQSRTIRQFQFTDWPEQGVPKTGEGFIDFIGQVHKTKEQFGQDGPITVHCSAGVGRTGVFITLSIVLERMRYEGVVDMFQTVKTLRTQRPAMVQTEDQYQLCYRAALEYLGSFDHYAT
In short: as §1

[2] = Serum concentration in mice after i.p. injection; format: in vivo; conditions: i.p. 3 mg/kg
In short: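 Mice dosed i.p. at 3 mg/kg with test compound. Blood serum collected 5, 20, 60 and 120 min after injection for measurement of compound concentration.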

PTP1B = target: T4, PTP1B (Homo sapiens, UniProt P18031); assay: Dose-response OMFP phosphatase assay, PTP1B; format: biochemical; conditions: read-out: IC50 PTP1B; OMFP substrate
T4 sequence (P18031 1-435): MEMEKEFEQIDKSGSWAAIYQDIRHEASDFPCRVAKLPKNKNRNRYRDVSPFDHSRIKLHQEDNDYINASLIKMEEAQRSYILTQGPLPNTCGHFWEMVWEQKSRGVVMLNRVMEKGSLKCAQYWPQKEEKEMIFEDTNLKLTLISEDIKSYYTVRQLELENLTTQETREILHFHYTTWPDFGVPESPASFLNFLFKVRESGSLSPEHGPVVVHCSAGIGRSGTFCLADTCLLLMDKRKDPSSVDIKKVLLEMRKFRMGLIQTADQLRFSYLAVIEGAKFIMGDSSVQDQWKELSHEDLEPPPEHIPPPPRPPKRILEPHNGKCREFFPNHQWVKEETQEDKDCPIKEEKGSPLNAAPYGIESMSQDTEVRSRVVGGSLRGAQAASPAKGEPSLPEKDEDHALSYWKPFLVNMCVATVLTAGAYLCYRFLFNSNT

[3] = tested on: ERK1/2 and p38 phosphorylation in Jurkat TAg T cells; assay: Immunoblot of pERK1/2, pp38 and pMEK in TCR-stimulated Jurkat TAg T cells; format: cell-based, human
In short: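 Jurkat TAg T cells preincubated with test compound or DMSO (0.2% in time course) for 45 min at 37°C, then stimulated with OKT3 at 500 ng mL-1 for 5 min. Cells lysed at once, or washed and held in fresh RPMI 1640 for set times. Immunoblotted for phospho-ERK1/2, p38 and MEK; bands normalised to total protein (time course also to GAPDH). Mean ± SEM; Student's t-test; 3–4 independent experiments.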

[4] = 4 μM preincubation, before TCR stimulation, stimulated DMSO = 100%
[5] = 4 μM, OKT3 stimulation, DMSO = 100%
[6] = 4 μM, up to 2 h after TCR stimulation
[7] = 40 μM, 45 min preincubation, OKT3 5 min, vs DMSO

SMILES: O=C(O)c1ccccc1-c1ccc(/C=c2\sc3nc4cc(Br)cnc4n3c2=O)o1 [Compound 1]
- time-dependent inhibition of HePTP (progress curves) (HePTP; progress curves linear over 98 min at different concentrations): no time-dependent inhibition
- IC50 (HePTP; read-out: IC50 HePTP, OMFP substrate): 210 nM
- IC50 (LYP): 1900 nM
- IC50 (SHP1): 2500 nM
- IC50 [1]: 6.6 µM
- IC50 (LAR): 73 µM
- serum concentration (peak) ([2]; 20 min, 3 mg/kg): 1.24 ± 0.17 µM and 1.24 µM
- serum concentration ([2]; 2 h): 0.018 ± 0.010 µM
- IC50 (PTP1B): 1700 nM
- basal pERK1/2 phosphorylation level [3, 4]: 22.0 ± 2.5%
- basal pp38 phosphorylation level [3, 4]: 55.0 ± 5.8%
- pERK1/2 level after TCR stimulation [3, 5]: 134.3 ± 4.9%
- pp38 level after TCR stimulation [3, 5]: 125.5 ± 4.0%
- time course of pERK1/2 levels after stimulation [3, 6]: remained constant up to 1 h after stimulation
- time course of pp38 levels after stimulation [3, 6]: remained unchanged
- pERK1/2 levels [3, 7]: augmented
- pMEK levels (activation of MEK) [3, 7]: unchanged
- pp38 levels [3, 7]: augmented
- pMEK levels in dose-response ([3]; concentrations as high as 40 μM): not affected
